# In paper PMC3481142 (Cell Death & Disease, 2012):
# Square brackets hold non-standard residues; d marks the D form. Peptide text beside a SMILES is read from it.
# Columns and labels:
# Saos-2 cells = assay: cytochrome c release, immunolocalization; type: cell-based; details: 10 µM, 24 h
# SKBr3 cells = assay: MTT and trypan blue cell viability assays; type: cell-based, human
# [1] = tested on: Bcl-2 family proteins, IAPs and caspases in MDA-MB-468 cells; assay: western blots of apoptosis-related proteins and caspases; type: cell-based, human; details: 72 h
# Method in brief: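 MDA-MB-468 cells were treated for 72 h with TAT-NBI1, erlotinib or both at the indicated μM concentrations. Whole-cell extracts were made in 25 mM Tris-HCl pH 7.4, 1 mM EDTA, 1 mM EGTA and 1% SDS with protease and phosphatase inhibitors, and protein was quantified by BCA. Lysates were run on SDS-PAGE, transferred to nitrocellulose and immunoblotted.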
# [2] = patients with advance solid tumors; cited from earlier work
# MDA-MB-231 cell line = assay: cell viability IC50 determination; type: cell-based; details: Homo sapiens, MDA-MB-231, read-out: IC50 (MDA-MB-231)
# [3] = solubility in culture medium; type: physicochemical
# [4] = tested on: Cyt c release in MDA-MB-468 cells; assay: Cyt c release from mitochondria; type: cell-based, human; details: 48 h; doxorubicin 5 μM
# Method in brief: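 MDA-MB-468 cells were grown as a monolayer in Leibovitz's L-15 with 10% FBS at 37 °C without CO2, then seeded at 125 000 cells/ml. They were exposed to the test compounds for 48 h at the indicated concentrations. Cytochrome c release was quantified with a flow-cytometric cytochrome c release kit per the manufacturer's protocol, and cells were analysed on a flow cytometer.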
# [5] = tested on: caspase-3/7 activity in MDA-MB-468 cells; assay: caspase activation assay in cellular extracts; type: cell-based, human
# Method in brief: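 MDA-MB-468 cells were cultured in L-15 with 10% FBS at 37 °C without CO2 and seeded at 125 000 cells/ml. They received TAT-NBI1/erlotinib co-treatment at the indicated μM concentrations, with or without necrostatin-1, for 48 h. Caspase-3/7 activity was then measured in cellular extracts.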
# [6] = tested on: caspase-3/7 activity in MDA-MB-231 cells; assay: caspase activation assay in cellular extracts; type: cell-based
# Method in brief: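 MDA-MB-231 cells were grown in Leibovitz's L-15 with 10% FBS at 37 °C without CO2. Cells were co-treated with TAT-NBI1/erlotinib at the indicated μM concentrations, with or without necrostatin-1 (100 μM). Etoposide (25 μM) ± necrostatin-1 served as reference. Caspase-3/7 activation was measured in cellular extracts.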
compound,measurement,setting,value
CC[C@@H](C)[C@@H](NC(=O)[C@@H](Cc1c[nH]c2ccccc12)NC(=O)[C@@H](CCCNC(=N)N)NC(=O)[C@H](CCC(N)=O)NC(=O)[C@@H]1CCCN1C(=O)[C@H](CCCNC(=N)N)NC(=O)[C@H](CCCNC(=N)N)NC(=O)[C@H](CCCNC(=N)N)NC(=O)[C@H](CCC(N)=O)NC(=O)[C@H](CCCNC(=N)N)NC(=O)[C@H](CCCNC(=N)N)NC(=O)[C@H](CCCCN)NC(=O)[C@H](CCCCN)NC(=O)[C@H](CCCNC(=N)N)NC(=O)CN)C(=O)N[C@H](CCSC)C(=O)N[C@H](Cc1ccc(O)cc1)C(=O)N[C@H](Cc1ccccc1)C(N)=O [TAT-NBI1] (H-GRKKRRQRRRPQ[dR][dW][dI][dM][dY][dF]-NH2; N-terminus and C-terminus assumed),mechanism of cell death followed by cytochrome c release to the cytosol,Saos-2 cells,"induced cell death by intrinsic, mitochondrial-mediated, apoptosis"
C#Cc1cccc(Nc2ncnc3cc(OCCOC)c(OCCOC)cc23)c1 [erlotinib],change of lethal dose of erlotinib in the presence of TAT-NBI1,SKBr3 cells,twofold lower
same,Bim expression,[1],upregulated
same,plasma concentration at the steady state,[2],~5 µM
same,IC50,MDA-MB-231 cell line,> 20 µM
same,solubility,[3],≤ 20 µM
COc1cccc2c1C(=O)c1c(O)c3c(c(O)c1C2=O)C[C@@](O)(C(=O)CO)C[C@@H]3O[C@H]1C[C@H](N)[C@H](O)[C@H](C)O1 [doxorubicin],Cyt c release to the cytoplasm,[4],Cyt c release to the cytoplasm
"CN1C(=O)C(Cc2c[nH]c3ccccc23)NC1=S (stereo not drawn) [nec-1, necrostatin-1]",effect on TAT-NBI1/erlotinib-induced caspase activation,[5],inhibited
same,effect on TAT-NBI1/erlotinib-induced caspase activation,[6],inhibited
